Data published in article PMC10835327 (Heliyon, 2024).

Target: HSA (human serum albumin) (Homo sapiens, UniProt P02768)
Test: intrinsic fluorescence quenching, double-logarithmic plot
Format: binding
Conditions: Tris-HCl pH 7.40, 298 K, no added metal ion
Procedure, shortened: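 HSA (1.00 × 10−4 mol L−1) titrated stepwise with test compound dissolved in DMSO. Emission spectra recorded at 300–600 nm with excitation at 292 nm and both slits at 15 nm. Spectra taken at 291, 298, 304 and 310 K. Intensities corrected for inner-filter effect. Ka and n derived from double-logarithmic fit of intensity versus quencher concentration.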

HSA (human serum albumin), sequence (P02768 25-609): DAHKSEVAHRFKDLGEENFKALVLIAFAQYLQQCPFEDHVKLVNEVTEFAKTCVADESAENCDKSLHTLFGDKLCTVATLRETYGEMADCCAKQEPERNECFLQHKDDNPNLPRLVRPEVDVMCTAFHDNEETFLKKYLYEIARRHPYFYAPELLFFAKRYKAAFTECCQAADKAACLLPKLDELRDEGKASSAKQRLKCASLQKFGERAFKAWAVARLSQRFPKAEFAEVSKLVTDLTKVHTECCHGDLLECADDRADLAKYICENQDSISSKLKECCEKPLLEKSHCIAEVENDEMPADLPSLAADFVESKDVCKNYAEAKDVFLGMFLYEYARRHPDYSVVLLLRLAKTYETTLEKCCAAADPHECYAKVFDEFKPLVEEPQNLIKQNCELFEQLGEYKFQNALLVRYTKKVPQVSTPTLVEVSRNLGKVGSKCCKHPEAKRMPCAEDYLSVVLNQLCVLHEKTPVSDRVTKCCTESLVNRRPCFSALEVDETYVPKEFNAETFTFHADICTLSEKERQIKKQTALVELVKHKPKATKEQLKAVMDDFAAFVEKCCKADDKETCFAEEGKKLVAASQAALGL

| Compound | Ka/(L.mol^-1) (n = 1.0099) | Ka/(L.mol^-1) (n = 0.9857) |
| --- | --- | --- |
| COC(=O)/C=C/c1ccc(O)c(OC)c1 [FAM, ferulic acid methyl ester] | 8.7256 × 10^4 ±1.1863 L∙mol^−1 |  |
| COc1cc(/C=C/C(=O)O)ccc1O [FA, ferulic acid] |  | 2.5668 × 10^4 ±2.0417 L∙mol^−1 |
